Assay results: publication PMC3115469 (Molecular microbiology, 2011)
Values joined by “and” are separate entries in the source; they are usually repeats but may differ in a detail not shown here. Equal values may be shown once. Square brackets hold non-standard residues; d marks the D form. Peptide text beside a SMILES is read from it. Orn(N5-OH,N5-Ac) = CC(=O)N(O)CCC[C@H](N)C(=O)O

Columns and labels:
L. monocytogenes EGD-e [1] = assay: Iron nutrition tests on BHI agar with bipyridyl, EGD-e; assay type: cell-based, Listeria monocytogenes; settings: 50 uM Fc, EGD-e and all mutant strains
[2] = target: listerial CM Fc transporter FhuDBGC; settings: ref Jin et al., 2005, cited from earlier work
E. coli FhuA = settings: ref Newton et al., 2010; cited from earlier work
Lmo2185 (Hbp2) = target: T1, Lmo2185 (Hbp2) (Listeria monocytogenes serovar 1/2a, UniProt Q7AP54); assay: Equilibrium [59Fe]-Hn filter binding to purified Lmo2185
T1 sequence (Q7AP54 29-569): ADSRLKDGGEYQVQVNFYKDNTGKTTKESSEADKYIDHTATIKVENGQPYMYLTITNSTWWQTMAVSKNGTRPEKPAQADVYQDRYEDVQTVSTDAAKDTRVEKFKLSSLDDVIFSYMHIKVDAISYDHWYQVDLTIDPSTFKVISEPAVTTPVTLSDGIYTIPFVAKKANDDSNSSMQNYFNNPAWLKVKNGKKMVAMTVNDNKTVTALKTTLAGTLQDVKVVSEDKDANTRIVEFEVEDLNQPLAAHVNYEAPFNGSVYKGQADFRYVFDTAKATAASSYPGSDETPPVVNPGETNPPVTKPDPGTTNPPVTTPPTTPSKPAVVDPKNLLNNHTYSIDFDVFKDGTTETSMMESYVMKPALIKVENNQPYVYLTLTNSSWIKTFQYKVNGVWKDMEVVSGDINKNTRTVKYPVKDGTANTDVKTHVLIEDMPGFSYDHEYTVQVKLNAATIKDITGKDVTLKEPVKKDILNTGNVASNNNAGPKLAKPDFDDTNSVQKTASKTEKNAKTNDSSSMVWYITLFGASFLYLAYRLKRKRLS
How it was run: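 His-tagged Hbp2 expressed in E. coli BL21 (1 mM IPTG), purified on Co-NTA and Sephacryl S-100, stripped of Hn by boiling in 0.5% SDS and acetone precipitation, then renatured in TBS pH 8.0. Protein at 30.6 pmol/mL, refolded 1 h at RT, mixed with [59Fe]-Hn (DMSO) for 30 min on ice. Filtered on cellulose acetate and gamma-counted. Triplicates, protein-free background subtracted, KD from bound-vs-total fit.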

L. monocytogenes EGD-e [3] = assay: [59Fe]-Hn binding to whole cells, EGD-e; design: species or system Listeria monocytogenes; settings: strain EGD-e; for Kd: read-out: Binding Kd, MOPS-L, on ice
[4] = tested on: L. monocytogenes EGD-e Δhup (ΔhupDGC); assay: [59Fe]-Hn binding to whole cells, Δhup; design: species or system Listeria monocytogenes
[5] = tested on: L. monocytogenes EGD-e ΔsrtA; assay: [59Fe]-Hn binding to whole cells, ΔsrtA; design: species or system Listeria monocytogenes; settings: strain ΔsrtA
How it was run: (§1)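 Bacteria were grown overnight in BHI at 37°C, then passaged twice (1%) in iron-deficient MOPS-L to OD600 0.6–0.8. Cells were exposed on ice for 1 min to [59Fe]-Hn (DMSO stock diluted in ice-cold MOPS-L). They were filtered (0.45 µm), washed with 50 mM Tris-HCl pH 9.0 plus 0.05% Tween-20, and gamma-counted. Filter-only counts were subtracted. Triplicates were fitted to a one-site-plus-background model for KD and capacity (pmol/10^9 cells).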

[6] = tested on: L. monocytogenes EGD-e ΔsrtB; assay: [59Fe]-Hn binding to whole cells, ΔsrtB; design: species or system Listeria monocytogenes
[7] = tested on: L. monocytogenes EGD-e ΔsrtAB; assay: [59Fe]-Hn binding to whole cells, ΔsrtAB; design: species or system Listeria monocytogenes; settings: strain ΔsrtAB
How it was run: as §1

[8] = tested on: L. monocytogenes EGD-e Δlmo2185 (Δhbp2); assay: [59Fe]-Hn binding to whole cells, Δlmo2185; design: species or system Listeria monocytogenes
L. monocytogenes EGD-e [9] = assay: [59Fe]-Hn uptake by cells, EGD-e; assay type: cell-based, Listeria monocytogenes; settings: for Km: read-out: Transport Km; for Km / Transport Vmax: 37°C
[10] = tested on: L. monocytogenes EGD-e Δhup (ΔhupDGC); assay: [59Fe]-Hn uptake by cells, Δhup; assay type: cell-based, Listeria monocytogenes
[11] = tested on: L. monocytogenes EGD-e ΔsrtA; assay: [59Fe]-Hn uptake by cells, ΔsrtA; assay type: cell-based, Listeria monocytogenes; settings: strain ΔsrtA
How it was run: (§2)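 Cultures from overnight BHI (37°C) were passaged 1% into MOPS-L to stationary phase, then again to OD600 0.8–1. Cells were added to 37°C MOPS containing varying [59Fe]-Hn, filtered at 5 s and 1 min, washed with ice-cold 50 mM Tris, 0.05% Tween-20, pH 9, and gamma-counted. The 5 s counts were subtracted from 1 min counts to give rate. Triplicates were fitted to enzyme kinetics for KM and Vmax.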

[12] = tested on: L. monocytogenes EGD-e ΔsrtB; assay: [59Fe]-Hn uptake by cells, ΔsrtB; assay type: cell-based, Listeria monocytogenes; settings: strain ΔsrtB
How it was run: as §2

[13] = tested on: L. monocytogenes EGD-e ΔsrtAB; assay: [59Fe]-Hn uptake by cells, ΔsrtAB; assay type: cell-based, Listeria monocytogenes; settings: strain ΔsrtAB
How it was run: as §2

L. monocytogenes EGD-e [14] = assay: Growth assay in BHI with 2,2'-bipyridyl; assay type: cell-based, Listeria monocytogenes
HupD-6H (Lmo2431) = HupD-6H (Lmo2431) (Listeria monocytogenes, UniProt Q8Y4K7); assay: Intrinsic Trp fluorescence quenching, ligand binding to purified 6H-HupD
L. monocytogenes EGD-e [15] = settings: aqueous buffers; ref Jin et al., 2005; cited from earlier work
FhuD-6H (Lmo1959) = FhuD-6H (Lmo1959) (Listeria monocytogenes, UniProt Q8Y5U6); assay: Intrinsic Trp fluorescence quenching, ligand binding to purified 6H-FhuD

## CC(=O)N(O)CCC[C@@H]1NC(=O)CNC(=O)CNC(=O)CNC(=O)[C@H](CCCN(O)C(C)=O)NC(=O)[C@H](CCCN(O)C(C)=O)NC1=O.[Fe+3] [Fc, ferrichrome] (cyclo(GGG[Orn(N5-OH,N5-Ac)][Orn(N5-OH,N5-Ac)][Orn(N5-OH,N5-Ac)]))
L. monocytogenes EGD-e [1]
  utilization as iron source in nutrition test: normally utilized
[2]; read-out: KD, listerial Fc acquisition, KD ≈ KM
  Kd: ~1 nM
[2]; read-out: KM, listerial Fc transport, KD ≈ KM
  Km: ~1 nM
[2]
  Vmax of Fc transport, FhuDBGC: 22 pMol/10^9 cells/min
E. coli FhuA
  Vmax of Fc transport, E. coli FhuA: 45 pMol/10^9 cells/min

## C=CC1=C(C)c2cc3[n-]c(cc4nc(cc5[n-]c(cc1n2)c(C)c5CCC(=O)O)C(CCC(=O)O)=C4C)c(C)c3C=C.[59Fe+3] [[^59Fe]-Hn]
Lmo2185 (Hbp2)
  Kd: 12 nM
L. monocytogenes EGD-e [3]
  Kd: 2 nM and 2.4 nM
  Binding Cap.: 130 pMol/10^9cells and 129.5 ± 5.6 pMol/10^9cells
[4]; read-out: Binding Kd, strain Δhup
  Kd: 2.5 ± 0.45 nM
[4]; strain Δhup
  Binding Cap.: 105 pMol/10^9cells and 105 ± 4.2 pMol/10^9cells
[4]; Δhup vs EGD-e
  decrease of binding capacity: ~ 20% and 20%
[5]; read-out: Binding Kd
  Kd: 2.3 ± 0.16 nM
[5]
  Binding Cap.: 130 pMol/10^9cells and 129 ± 1.9 pMol/10^9cells
[6]; read-out: Binding Kd, strain ΔsrtB
  Kd: 9.9 ± 1.3 nM
[6]; strain ΔsrtB
  Binding Cap.: 19 pMol/10^9cells and 18.7 ± 0.9 pMol/10^9cells
[6]; ΔsrtB vs EGD-e, nanomolar range
  decrease of binding capacity: 80%
[7]; read-out: Binding Kd
  Kd: 5.1 ± 3 nM
[7]
  Binding Cap.: 9 pMol/10^9cells and 9 ± 1.5 pMol/10^9cells
[8]; read-out: Binding Kd, strain Δlmo2185 (Δhbp2)
  Kd: 11.4 ± 2.6 nM
[8]; strain Δlmo2185 (Δhbp2)
  Binding Cap.: 30.1 ± 2.9 pMol/10^9cells
[8]; Δhbp2 vs EGD-e, nanomolar range
  decrease of binding capacity: 80%
L. monocytogenes EGD-e [9]; strain EGD-e
  Km: 1.2 ± 0.2 nM
  Vmax of uptake (text, unit without /min): 23 pMol/10^9 cells
  Transport Vmax: 22.2 ± 0.9 pMol/10^9cells/min
L. monocytogenes EGD-e [9]; residual accumulation in Δhup subtracted from wild-type, estimate
  Hup-dependent transport rate Vmax: 14 pMol/10^9 cells/min
[10]; read-out: Transport Km, strain Δhup
  Km: 1.1 ± 0.2 nM
[10]; strain Δhup
  Transport Vmax: 7.5 pMol/10^9cells/min and 7.5 ± 0.3 pMol/10^9cells/min
[10]; ΔhupDGC vs EGD-e
  Vmax as percent of the wild type rate: 27%
[11]; read-out: Transport Km
  Km: 1.4 ± 0.2 nM
[11]
  Transport Vmax: 23.1 ± 0.6 pMol/10^9cells/min
[12]; read-out: Transport Km
  Km: 7.1 ± 7.5 nM
[12]
  Transport Vmax: 3.5 ± 1.6 pMol/10^9cells/min
[13]; read-out: Transport Km
  Km: 15.1 ± 6.4 nM
[13]
  Transport Vmax: 5.6 ±1.3 pMol/10^9cells/min

## c1ccc(-c2ccccn2)nc1 [BP, 2, 2’-bipyridyl]
L. monocytogenes EGD-e [14]; 1 mM BP, wild type and mutant derivatives
  effect on growth in BHI: inhibited growth

## C=CC1=C(C)c2cc3[nH]c(cc4nc(cc5[nH]c(cc1n2)c(C)c5C=C)C(C)=C4CCC(=O)O)c(CCC(=O)O)c3C.[Fe+3] [Hn, haemin]
HupD-6H (Lmo2431); relative to FhuD-FxB
  fold higher affinity of 6H-HupD than the most avid LmoFhuD binding interaction: 5 fold
L. monocytogenes EGD-e [3]
  Kd: ~1 nM
L. monocytogenes EGD-e [9]; strain EGD-e
  Km: 1 nM and ~1 nM
  Transport Vmax: 23 pMol/10^9cells/min
[10]; strain Δhup
  Transport Vmax: 7 pMol/10^9cells/min
[10]; ΔhupDBGC strain vs EGD-e
  fold lower uptake rate than wild type: 3 fold
L. monocytogenes EGD-e [14]; 0.2 mM Hn added (printed), EGD-e
  effect on growth in BHI containing 1 mM BP: returned to its original growth rate
L. monocytogenes EGD-e [15]
  concentration that stimulated growth in previous study: 200 µM

## C=CC1=C(C)c2cc3[nH]c(cc4nc(cc5[nH]c(cc1n2)c(C)c5CCC(=O)O)C(CCC(=O)O)=C4C)c(C)c3C=C [PPIX, protoporphyrin IX]
FhuD-6H (Lmo1959); Binding Kd FhuD-6H, intrinsic fluorescence quenching, 3–5 trials, Kd ± SD
  Kd: 276 ± 32 nM
FhuD-6H (Lmo1959); KD for 6H-FhuD, fluorescence spectroscopy
  Kd: 300 nM
HupD-6H (Lmo2431)
  Kd: 1150 nM
HupD-6H (Lmo2431); relative to Hn
  fold lower affinity for LmoHupD than Hn: 40 fold
